Measurements as given in ChEMBL document CHEMBL4406821, “Novel dual inhibitors targeting CDK4 and VEGFR2 synergistically suppressed cancer progression and angiogenesis” (Eur J Med Chem, 2019).
Calls of active or inactive are those of the source. The rule behind the calls is not given here.

Columns and labels:
T47D [1] = assay: Inhibition of colony formation in human T47D cells at 20 to 40 nM incubated for 5 days by crystal violet staining based light microscopy; format: functional, cell-based
Summary of the method: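 MDA-MB-231, T-47D, SiHa and HeLa cells seeded at 4×10^3/well and cultured with varying concentrations of drug or vehicle for 5 days. Fixed in 20% methanol, stained with 0.5% crystal violet, photographed under light microscopy. DMEM (T-47D) with 10% FBS, 37°C, 5% CO2.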

T47D [2] = assay: Induction of apoptosis in human T47D cells assessed as decrease in Rb phosphorylation incubated for 48 hrs by Western blot analysis; format: functional, cell-based
Summary of the method: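 Cancer cells were exposed to graded concentrations for 48 h, washed three times in PBS and lysed in RIPA buffer. Immunoblots were probed with anti-Rb, anti-phospho-Rb, anti-Ki67 and anti-Bcl-2, each at 1:1000. β-actin served as loading control.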

SiHa [3] = assay: Antiangiogenic activity against human SiHa cells xenografted in orally dosed NOD/SCID BALB/c mouse assessed as reduction in CD31 expression measured after 21 days by hematoxylin and eosin staining based immunohistochemistry; format: functional, organism-based
Summary of the method: (§1)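 Female NOD/SCID Balb/c mice, 6–8 weeks old, received 2×10^6 SiHa cells subcutaneously in the right flank. Once tumors reached 100 mm³, mice were randomized, 5 per group, and gavaged once daily for 21 days. Formalin-fixed, paraffin-embedded tumor sections were stained with Ki67 or CD31 antibody (1:100, 4 °C overnight), then biotin secondary and ABC-peroxidase/DAB, with hematoxylin counterstain.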

[4] = AUMC (0 to t) in Sprague-Dawley rat at 10 mg/kg, iv by HPLC-MS analysis; format: ADME, organism-based; settings: in vivo
Summary of the method: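 Rats fitted with jugular vein catheters for serial blood sampling. Compound dissolved in saline with 5% (v/v) DMSO and given as a single 10 mg/kg dose iv or po after an overnight fast, n = 5 per group. Plasma isolated at once and measured by HPLC with tandem MS detection. Parameters derived by noncompartmental fitting.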

[5] = target: Protein-tyrosine kinase 6 (Homo sapiens) (UniProt Q13882); assay: Inhibition of recombinant full length human BRK at 1 uM using poly(Glu, Tyr) 4:1 as substrate incubated for 40 mins in presence of [gamma-33P]-ATP by scintillation counting method relative to control
Summary of the method: (§2)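 Kinase panel profiling at 1 μM performed by Eurofins KinaseProfiler; percent inhibition reported as mean of two independent experiments.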

[6] = system: Serine/threonine-protein kinase B-raf (Homo sapiens), P15056 [V600E]; assay: Inhibition of recombinant human BRAF V599E mutant (416 to end residues) at 1 uM using myelin as substrate incubated for 40 mins in presence of [gamma-33P]-ATP by scintillation counting method relative to control; summary of the method: as §2
[7] = system: Serine/threonine-protein kinase Chk2 (Homo sapiens), O96017 [R145W]; assay: Inhibition of recombinant human CHK2 R145W mutant (5 to end residues) at 1 uM using KKKVSRSGLYRSP as substrate incubated for 40 mins in presence of [gamma-33P]-ATP by scintillation counting method relative to control; summary of the method: as §2
[8] = target: Proto-oncogene tyrosine-protein kinase Src (Homo sapiens) (UniProt P12931); assay: Inhibition of full length recombinant human c-SRC at 1 uM using KVEKIGEGTYGVV as substrate incubated for 40 mins in presence of [gamma-33P]-ATP by scintillation counting method relative to control; summary of the method: as §2
[9] = target: Ephrin type-B receptor 1 (Homo sapiens) (UniProt P54762); assay: Inhibition of recombinant human EPhB1 (564 to end residues) at 1 uM using KVEKIGEGTYGVVYK as substrate incubated for 40 mins in presence of [gamma-33P]-ATP by scintillation counting method relative to control
[10] = target: Ephrin type-B receptor 3 (Homo sapiens) (UniProt P54753); assay: Inhibition of recombinant human EPhB3 (599 to 920 residues) at 1 uM using poly (Glu, Tyr) 4:1 as substrate incubated for 40 mins in presence of [gamma-33P]-ATP by scintillation counting method relative to control
[11] = target: Mitogen-activated protein kinase kinase kinase 9 (Homo sapiens) (UniProt P80192); assay: Inhibition of recombinant human MLK1 (134 to 414 residues) at 1 uM using casein as substrate incubated for 40 mins in presence of [gamma-33P]-ATP by scintillation counting method relative to control
[12] = target: Serine/threonine-protein kinase D1 (Homo sapiens) (UniProt Q15139); assay: Inhibition of recombinant human full length PKCmu at 1 uM using KKLNRTLSVA as substrate incubated for 40 mins in presence of [gamma-33P]-ATP by scintillation counting method relative to control
[13] = system: Platelet-derived growth factor receptor alpha (Homo sapiens), P16234 [V561D]; assay: Inhibition of recombinant human PDGFRalpha V561D mutant (550 to end residues) at 1 uM using GGMEDIYFEFMGGKKK as substrate incubated for 40 mins in presence of [gamma-33P]-ATP by scintillation counting method relative to control
Summary of the method: (§3)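 Tested at a single 1 uM in an outsourced commercial kinase-profiling panel, read as percent inhibition. Each value is the mean of two independent experiments.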

[14] = system: Mitogen-activated protein kinase 14 (Homo sapiens), Q16539 [T106M]; assay: Inhibition of recombinant human full length SAPK2a T106M mutant at 1 uM using myelin basic protein as substrate incubated for 40 mins in presence of [gamma-33P]-ATP by scintillation counting method relative to control; summary of the method: as §3
[15] = target: TGF-beta receptor type-1 (Homo sapiens) (UniProt P36897); assay: Inhibition of recombinant human TGFBR1 (200 to end residues) at 1 uM using casein as substrate incubated for 40 mins in presence of [gamma-33P]-ATP by scintillation counting method relative to control
[16] = target: Fibroblast growth factor receptor 4 (Homo sapiens) (UniProt P22455); assay: Inhibition of recombinant human FGFR4 (442 to 755 residues) at 1 uM using poly(Glu, Tyr) 4:1 as substrate incubated for 40 mins in presence of [gamma-33P]-ATP by scintillation counting method relative to control; summary of the method: as §3
[17] = target: Platelet-derived growth factor receptor beta (Homo sapiens) (UniProt P09619); assay: Inhibition of recombinant human PDGFRbeta (557 to end residues) at 1 uM using poly(Glu, Tyr) 4:1 as substrate incubated for 40 mins in presence of [gamma-33P]-ATP by scintillation counting method relative to control
SiHa [18] = assay: Antitumor activity against human SiHa cells xenografted in NOD/SCID BALB/c mouse assessed as reduction in Ki67 expression at 40 mg/kg, po measured after 21 days by hematoxylin and eosin staining based immunohistochemistry; format: functional, organism-based; summary of the method: as §1
T47D [19] = assay: Induction of apoptosis in human T47D cells at 40 nM incubated for 48 hrs by annexin V FITC and propidium iodide staining based flow cytometry; format: functional, cell-based
Summary of the method: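 Annexin V-FITC/PI double staining with flow-cytometric readout. MDA-MB-231, T-47D, SiHa and HeLa cells were treated with graded concentrations for 48 h. MDA-MB-231 and T-47D were grown in DMEM and SiHa in 1640 medium, each with 10% FBS and 1% penicillin/streptomycin at 37°C under 5% CO2. Early- and late-stage apoptotic fractions were scored.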

Sequence of Mitogen-activated protein kinase 14 (Homo sapiens), Q16539 [T106M] (Q16539 whole entry T106M): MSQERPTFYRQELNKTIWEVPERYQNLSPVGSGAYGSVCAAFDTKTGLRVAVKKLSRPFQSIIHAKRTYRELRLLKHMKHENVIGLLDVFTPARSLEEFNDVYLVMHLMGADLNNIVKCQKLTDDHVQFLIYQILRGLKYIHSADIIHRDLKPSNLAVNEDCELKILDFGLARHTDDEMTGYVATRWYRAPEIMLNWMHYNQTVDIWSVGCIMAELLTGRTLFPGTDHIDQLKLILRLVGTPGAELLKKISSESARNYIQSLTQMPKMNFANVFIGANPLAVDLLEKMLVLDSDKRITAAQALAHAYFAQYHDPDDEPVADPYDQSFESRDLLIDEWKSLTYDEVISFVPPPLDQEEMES
Sequence of Fibroblast growth factor receptor 4 (Homo sapiens) (P22455 22-802 limits assumed): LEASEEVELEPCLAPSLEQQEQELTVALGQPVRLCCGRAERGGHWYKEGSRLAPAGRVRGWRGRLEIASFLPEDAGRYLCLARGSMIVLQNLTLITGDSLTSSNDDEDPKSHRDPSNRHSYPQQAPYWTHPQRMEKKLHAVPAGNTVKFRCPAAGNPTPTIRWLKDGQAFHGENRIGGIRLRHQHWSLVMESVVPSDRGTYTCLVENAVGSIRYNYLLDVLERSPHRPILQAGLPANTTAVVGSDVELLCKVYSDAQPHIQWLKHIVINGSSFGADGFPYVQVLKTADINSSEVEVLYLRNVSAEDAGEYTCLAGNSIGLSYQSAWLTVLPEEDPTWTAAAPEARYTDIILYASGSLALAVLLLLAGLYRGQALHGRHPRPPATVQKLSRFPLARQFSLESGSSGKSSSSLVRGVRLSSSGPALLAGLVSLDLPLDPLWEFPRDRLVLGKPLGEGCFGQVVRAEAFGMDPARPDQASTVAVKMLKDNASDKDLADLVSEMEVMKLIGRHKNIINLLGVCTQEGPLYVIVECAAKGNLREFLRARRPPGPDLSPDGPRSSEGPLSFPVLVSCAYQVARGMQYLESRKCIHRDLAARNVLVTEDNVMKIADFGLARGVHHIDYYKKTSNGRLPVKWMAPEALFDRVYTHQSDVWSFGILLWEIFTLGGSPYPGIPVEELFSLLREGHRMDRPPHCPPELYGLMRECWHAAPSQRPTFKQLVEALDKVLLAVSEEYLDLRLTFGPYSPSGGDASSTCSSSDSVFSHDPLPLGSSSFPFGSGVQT
Sequence of Protein-tyrosine kinase 6 (Homo sapiens) (Q13882 whole entry, looked up): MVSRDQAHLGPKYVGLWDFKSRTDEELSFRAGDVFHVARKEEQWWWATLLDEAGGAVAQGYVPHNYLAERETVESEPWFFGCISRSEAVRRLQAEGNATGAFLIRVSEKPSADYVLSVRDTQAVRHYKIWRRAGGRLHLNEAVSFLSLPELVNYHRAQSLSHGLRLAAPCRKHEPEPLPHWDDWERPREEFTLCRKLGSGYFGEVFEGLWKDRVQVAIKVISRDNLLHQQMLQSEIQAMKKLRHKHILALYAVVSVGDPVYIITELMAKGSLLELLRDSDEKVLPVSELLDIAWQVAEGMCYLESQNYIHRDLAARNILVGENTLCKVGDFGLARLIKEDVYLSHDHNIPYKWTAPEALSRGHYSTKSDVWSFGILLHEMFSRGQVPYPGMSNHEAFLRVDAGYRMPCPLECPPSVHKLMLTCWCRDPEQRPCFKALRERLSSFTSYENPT
Sequence of Proto-oncogene tyrosine-protein kinase Src (Homo sapiens) (P12931 2-536 limits assumed): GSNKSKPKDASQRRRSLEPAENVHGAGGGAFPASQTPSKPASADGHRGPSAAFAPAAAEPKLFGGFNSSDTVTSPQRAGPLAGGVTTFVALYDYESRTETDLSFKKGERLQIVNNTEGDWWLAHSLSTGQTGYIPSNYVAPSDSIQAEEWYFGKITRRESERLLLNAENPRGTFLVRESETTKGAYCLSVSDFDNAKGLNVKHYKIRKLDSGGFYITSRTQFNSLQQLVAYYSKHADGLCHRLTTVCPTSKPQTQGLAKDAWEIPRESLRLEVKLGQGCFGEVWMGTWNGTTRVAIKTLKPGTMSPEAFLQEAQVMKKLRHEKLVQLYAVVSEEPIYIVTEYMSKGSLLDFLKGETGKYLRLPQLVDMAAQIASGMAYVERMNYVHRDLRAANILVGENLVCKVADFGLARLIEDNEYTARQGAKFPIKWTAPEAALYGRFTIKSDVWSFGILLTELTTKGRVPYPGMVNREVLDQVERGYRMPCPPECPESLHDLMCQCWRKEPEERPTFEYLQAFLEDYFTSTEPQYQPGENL
Sequence of TGF-beta receptor type-1 (Homo sapiens) (P36897 whole entry, the tested form may be a part): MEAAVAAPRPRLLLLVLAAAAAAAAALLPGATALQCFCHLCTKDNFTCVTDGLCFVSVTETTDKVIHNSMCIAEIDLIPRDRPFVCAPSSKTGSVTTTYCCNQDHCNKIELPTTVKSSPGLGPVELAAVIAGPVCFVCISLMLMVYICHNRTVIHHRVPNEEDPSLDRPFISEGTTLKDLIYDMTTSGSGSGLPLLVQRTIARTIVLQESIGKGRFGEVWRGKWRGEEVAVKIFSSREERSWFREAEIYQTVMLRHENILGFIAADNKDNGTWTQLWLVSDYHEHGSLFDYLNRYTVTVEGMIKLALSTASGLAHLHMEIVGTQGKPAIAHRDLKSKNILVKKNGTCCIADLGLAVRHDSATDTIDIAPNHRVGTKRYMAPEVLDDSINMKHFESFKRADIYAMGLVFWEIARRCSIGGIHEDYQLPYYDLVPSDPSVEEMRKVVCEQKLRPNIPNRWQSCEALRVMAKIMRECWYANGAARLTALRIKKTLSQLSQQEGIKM
Sequence of Mitogen-activated protein kinase kinase kinase 9 (Homo sapiens) (P80192 whole entry, looked up, the tested form may be a part): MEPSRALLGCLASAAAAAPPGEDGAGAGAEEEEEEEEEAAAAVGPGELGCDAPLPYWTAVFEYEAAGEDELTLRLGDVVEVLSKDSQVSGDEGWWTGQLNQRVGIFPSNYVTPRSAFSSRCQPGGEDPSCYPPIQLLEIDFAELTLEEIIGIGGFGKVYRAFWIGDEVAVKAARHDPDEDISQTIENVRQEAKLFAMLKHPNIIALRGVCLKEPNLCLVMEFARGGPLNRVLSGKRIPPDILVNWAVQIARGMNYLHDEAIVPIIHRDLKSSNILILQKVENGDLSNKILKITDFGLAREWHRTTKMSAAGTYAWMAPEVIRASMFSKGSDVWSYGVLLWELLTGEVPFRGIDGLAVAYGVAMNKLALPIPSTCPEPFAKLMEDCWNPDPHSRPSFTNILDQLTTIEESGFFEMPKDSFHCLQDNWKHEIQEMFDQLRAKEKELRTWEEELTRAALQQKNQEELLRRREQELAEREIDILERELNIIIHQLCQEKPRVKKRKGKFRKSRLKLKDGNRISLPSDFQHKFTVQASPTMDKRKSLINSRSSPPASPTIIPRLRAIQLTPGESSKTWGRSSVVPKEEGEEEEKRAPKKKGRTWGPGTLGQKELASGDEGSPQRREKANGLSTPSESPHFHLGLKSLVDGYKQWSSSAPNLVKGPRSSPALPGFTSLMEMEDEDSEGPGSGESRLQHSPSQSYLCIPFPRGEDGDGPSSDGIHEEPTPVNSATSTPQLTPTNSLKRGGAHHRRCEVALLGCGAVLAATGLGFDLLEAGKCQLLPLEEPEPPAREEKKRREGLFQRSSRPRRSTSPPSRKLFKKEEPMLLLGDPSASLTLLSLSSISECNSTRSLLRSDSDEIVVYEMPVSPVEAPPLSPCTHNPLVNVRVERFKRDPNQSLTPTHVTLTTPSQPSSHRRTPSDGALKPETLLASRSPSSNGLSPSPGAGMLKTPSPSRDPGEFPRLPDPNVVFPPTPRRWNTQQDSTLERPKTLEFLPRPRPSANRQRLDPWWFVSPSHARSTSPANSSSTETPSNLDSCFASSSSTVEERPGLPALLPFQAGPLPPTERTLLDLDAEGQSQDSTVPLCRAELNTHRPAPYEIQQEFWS
Sequence of Platelet-derived growth factor receptor beta (Homo sapiens) (P09619 whole entry): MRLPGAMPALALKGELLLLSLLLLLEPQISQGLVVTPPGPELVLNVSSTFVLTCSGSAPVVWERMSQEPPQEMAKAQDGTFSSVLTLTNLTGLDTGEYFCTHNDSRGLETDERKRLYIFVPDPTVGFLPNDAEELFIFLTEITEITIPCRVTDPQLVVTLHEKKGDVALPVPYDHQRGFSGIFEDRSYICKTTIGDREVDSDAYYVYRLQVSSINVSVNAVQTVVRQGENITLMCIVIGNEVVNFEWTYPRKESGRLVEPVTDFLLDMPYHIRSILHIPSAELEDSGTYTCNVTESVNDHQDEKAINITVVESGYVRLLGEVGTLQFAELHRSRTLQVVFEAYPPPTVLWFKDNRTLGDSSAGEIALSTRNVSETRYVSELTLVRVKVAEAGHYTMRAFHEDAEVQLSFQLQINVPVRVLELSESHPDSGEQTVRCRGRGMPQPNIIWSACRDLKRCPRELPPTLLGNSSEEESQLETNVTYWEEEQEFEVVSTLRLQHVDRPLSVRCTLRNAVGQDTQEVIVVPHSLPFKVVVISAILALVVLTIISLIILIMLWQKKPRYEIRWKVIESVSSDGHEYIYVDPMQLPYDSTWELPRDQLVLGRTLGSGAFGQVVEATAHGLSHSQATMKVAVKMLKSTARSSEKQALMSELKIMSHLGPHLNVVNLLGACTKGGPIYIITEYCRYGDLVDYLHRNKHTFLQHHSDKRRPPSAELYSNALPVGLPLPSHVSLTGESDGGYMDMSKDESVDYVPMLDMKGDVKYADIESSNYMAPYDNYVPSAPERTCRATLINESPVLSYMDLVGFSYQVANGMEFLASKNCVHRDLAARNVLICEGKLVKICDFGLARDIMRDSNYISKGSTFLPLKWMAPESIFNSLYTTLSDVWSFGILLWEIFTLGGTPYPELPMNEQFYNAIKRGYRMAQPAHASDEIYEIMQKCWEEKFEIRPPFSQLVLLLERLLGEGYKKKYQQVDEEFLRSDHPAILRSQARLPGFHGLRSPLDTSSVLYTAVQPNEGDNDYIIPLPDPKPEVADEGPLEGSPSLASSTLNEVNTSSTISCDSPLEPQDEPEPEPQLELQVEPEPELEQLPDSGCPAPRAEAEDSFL

Cc1ccc(NC(=O)C2(C(=O)Nc3ccc(Nc4ncc(F)c(-c5cc(F)c6nc(C)n(C(C)C)c6c5)n4)cc3)CC2)cc1
inhibition (T47D [1]): Active | Activity (T47D [2]): Dose-dependent effect | inhibition (SiHa [3]): Dose-dependent effect | AUMCt [4]: 17 mg/L.hr | inhibition [5]: 22% | inhibition [6]: 45% | inhibition [7]: 28% | inhibition [8]: 80% | inhibition [9]: 66% | inhibition [10]: 2% | inhibition [11]: 1% | inhibition [12]: 14% | inhibition [13]: 70% | inhibition [14]: 60% | inhibition [15]: 6% | inhibition [16]: 0% | inhibition [17]: 6%

COc1cc2nccc(Oc3ccc(NC(=O)C4(C(=O)Nc5ccc(F)cc5)CC4)cc3)c2cc1OC [CABOZANTINIB]
inhibition (SiHa [18]): Active | Activity (T47D [19]): Active
